Most compounds without a hit are left out; they make up all but 2.2% or so of the library.
Bim-Mcl-1: inhibitors of Bim-Mcl-1 interaction, human | Q07820 | Bead-based flow cytometry, Bim peptide-Mcl-1 binding | inhibition, % at 10 µM | 190,000 compounds, 0.1% hits | AID 1009; in the data active means inhibition above about 40%
Target sequence (Q07820 whole entry, looked up): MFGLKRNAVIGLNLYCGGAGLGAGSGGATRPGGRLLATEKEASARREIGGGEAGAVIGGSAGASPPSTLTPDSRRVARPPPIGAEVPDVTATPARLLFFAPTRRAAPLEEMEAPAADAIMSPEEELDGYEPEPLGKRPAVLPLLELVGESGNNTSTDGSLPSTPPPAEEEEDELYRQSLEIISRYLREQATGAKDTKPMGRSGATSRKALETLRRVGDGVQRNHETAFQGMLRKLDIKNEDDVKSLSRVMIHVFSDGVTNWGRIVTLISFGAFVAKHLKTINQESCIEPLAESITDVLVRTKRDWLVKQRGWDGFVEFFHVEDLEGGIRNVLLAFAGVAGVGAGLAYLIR
MCL1 BIM primary: MCL1-BIM-BH3 interaction inhibition (human); Q07820; inhibition, % at 10.9 µM; 320,000 compounds, 0.68% hits; GST-MCL1 / FITC-Bim-BH3 fluorescence polarization; AID 2057;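 active means inhibition above the mean inhibition of all tested compounds plus 3 SD, set per campaign, cut at about 40% in these data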;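 further: higher means more loss of mP so more displacement of Bim peptide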
RBBP9 inh: inhibitors of human serine hydrolase RBBP9; inhibition, % at 7.94 µM; 220,000 compounds, 0.2% hits; AID 1515; recombinant RBBP9, FP-Rh probe fluorescence polarization;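 active means inhibition above the campaign mean of all tested compounds plus 3 SD, cut at about 14% in these data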
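Assay system: recombinant human RBBP9; Reagent: Serine-hydrolase probe FP-Rh, 375 nM pre-mixing; Doses: 7.94 µM single dose, 0.794% DMSO; Incubation: 30 min then 45 min, 25 °C; Detection: fluorescence polarization (mP), excitation 525 nm, emission 598 nm; Evaluation: percent inhibition from mP, scaled between DMSO and no-protein wells.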
Mcl1-Noxa inh: Mcl-1/Noxa interaction inhibition; 220,000 compounds, 1.5% hits; TR-FRET Mcl-1/Noxa peptide binding, 2 h; inhibition, % at 21.7 µM; Q07820; AID 1022;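 active means compounds that cut the protein-peptide binding signal by more than 50% relative to plate controls in a single-dose test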;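 further: His-tagged Mcl-1 with rhodamine Noxa BH3 peptide and terbium anti-His antibody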
EBV gp42 inh: blocks Epstein-Barr virus glycoprotein 42 binding. Q1HVG2. Fluorescence polarization binding assay, mP read-out. inhibition, % (tested at 21.74 µM). 220,000 compounds, 0.42% hits; in the data active means inhibition above about 50%
Target sequence (Q1HVG2 whole entry, looked up): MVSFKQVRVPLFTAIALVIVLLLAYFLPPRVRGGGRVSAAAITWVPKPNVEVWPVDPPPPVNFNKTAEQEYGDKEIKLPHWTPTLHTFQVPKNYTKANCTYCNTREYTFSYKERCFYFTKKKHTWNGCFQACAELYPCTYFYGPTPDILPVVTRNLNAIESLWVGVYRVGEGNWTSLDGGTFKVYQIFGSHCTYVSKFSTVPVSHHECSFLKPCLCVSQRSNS
Mcl1-Bid inh: Mcl-1/Bid interaction inhibition. Q07820. TR-FRET Mcl-1/Bid-Dy647 peptide binding, 1536-well. inhibition, % at 21.7 µM. 220,000 compounds, 0.97% hits. AID 1021;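 active means compounds that cut the binding signal by more than half at the single screening dose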;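 further: His-tagged Mcl-1 with europium anti-His antibody binding Bid BH3 peptide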
Hits are given with their value; 0 = inactive; - = not tested or not shown; + = active, no number.

SMILES	Bim-Mcl-1	MCL1 BIM primary	RBBP9 inh	Mcl1-Noxa inh	EBV gp42 inh	Mcl1-Bid inh
CNC(=S)Nc1cc(C)ccc1OC(F)F	0	0	0	0	0	98
C[C@]12CC[C@@H]3c4cc(O)c(O)cc4CC[C@H]3[C@@H]1CC[C@@H]2O	0	0	24	0	0	0
COc1ccc(S(=O)(=O)N(C)C)cc1NC(=O)CCNC(=O)c1ccco1	-	0	-	-	-	-
CC(C)NC(=O)c1sc2nc(-c3cccs3)cc(-c3cccs3)c2c1N	0	0	0	52	64	0
O=C(/C=C/c1ccc(O)c(O)c1)c1ccc(S(=O)(=O)N2CCCCCC2)cc1	0	0	0	65	0	0
COc1cc2c(cc1OC)n(CC(=O)NC1CCCCCC1)n1c(C)cc(=O)nc21	-	0	-	-	-	-
COc1ccc(/C=C2\SC(=S)N(C(Cc3ccccc3)C(=O)O)C2=O)cc1 (configuration not stated)	0	-	0	0	0	0
COc1cc(/C=N/Nc2nc3ccccc3[nH]2)cc(OC)c1O	0	0	0	73	0	0
CC1=Nc2ccccc2/C1=C/c1c(N)n2c(S(=O)(=O)CC(C)C)nsc2nc1=O	0	-	0	0	0	0
O=c1nc(Nc2ccccc2)sc2ccc([N+](=O)[O-])cc12	0	0	0	54	0	0
COc1cccc(C(=O)Nc2ccc(C(=O)c3ccccc3)cc2)c1	-	0	-	-	-	-
CCOC(=O)N1CCN(CC(=O)Nc2cc(OCC)ccc2OCC)CC1	0	0	0	0	0	60.4
COc1ccc(C)cc1-n1c(C)cc(C=O)c1C	0	0	0	0	0	0
COc1cccc2[nH]c3c(N4CCc5ccccc5C4)ncnc3c12	-	0	0	62	0	0
O=C1S/C(=C\C=C\c2ccco2)C(=O)N1c1ccc(O)cc1	0	0	0	56	0	0
CCS(=O)(=O)C1=NN2C(=N)/C(=C\c3ccc(SCc4ccco4)o3)C(=O)N=C2S1	0	-	0	80	0	0
CCC(C)(C)n1nnnc1C(c1ccc(O)c(OC)c1)N1CCc2ccccc2C1 (configuration not stated)	0	0	0	82	0	0
O=C1C=C(c2ccc(CO)cc2)C[C@@H](c2ccc3c(c2)OCO3)C1	-	0	-	-	-	-
CC12CCC(C(=O)Nc3ccccc3-n3cccc3)(CC1=O)C2(C)C (configuration not stated)	0	0	0	0	0	75.8
COC(=O)[C@@]1(Cc2ccc(F)cc2)[C@H]2c3cc(C(=O)N4CCCC4)n(CCO)c3C[C@H]2CN1C(=O)c1ccccc1	0	0	0	0	0	0
C=CCOc1ccc(/C=N/n2nnnc2N)cc1OC	-	0	-	-	-	-
Cc1ccccc1C(=O)Nc1cc(C(F)(F)F)ccc1-n1cncn1	-	0	-	-	-	-
COc1cc(C(=O)Nc2ccc3c(c2)CCCN3C(=O)c2ccco2)c([N+](=O)[O-])cc1OC	-	0	-	-	-	-
CCOC(=O)c1c(NC(=O)CSc2nc3cc(Cl)ccc3c(=O)n2Cc2ccco2)sc(C(=O)N(C)C)c1C	0	0	0	0	0	0
COc1ccc(C2(NC(C)=O)CCN(C(=O)CCC(=O)O)CC2)cc1	0	0	0	0	0	0
SMILES	Bim-Mcl-1	MCL1 BIM primary	RBBP9 inh	Mcl1-Noxa inh	EBV gp42 inh	Mcl1-Bid inh
CN(c1ccccc1)c1ccc(/C=C(\CCC(=O)O)c2nc3ccccc3s2)cc1[N+](=O)[O-]	0	0	0	100	0	0
CN(C)c1ccc(NC(=O)Cn2ncn3c(cc4ccccc43)c2=O)cc1	0	0	0	76	0	0
O=C(CSc1ncccc1-c1nc2ccccc2[nH]1)NCc1ccco1	0	0	0	0	0	0
COc1ccc(F)cc1Cn1nc(C(=O)O)c2ccccc2c1=O	-	0	-	-	-	-
COc1ccc(-c2nc(CC(=O)Nc3cccc(S(=O)(=O)NC4=NCCC4)c3)cs2)cc1	-	0	-	-	-	-
COc1ccc(NC(=O)CSc2nnc(N)s2)cc1	0	0	0	0	0	0
Nc1c2c(nc3ccccc13)CCCC2	0	0	0	51	0	0
COC(=O)CCSCC(=O)N1N=C(c2ccc(Br)cc2)CC1c1cccc(OC)c1OC (configuration not stated)	0	0	0	0	0	0
O=c1oc2ccccc2cc1-c1nc(-c2cccs2)cs1	0	0	0	0	113	0
CC1(C(=O)OCC(=O)Nc2nc(-c3ccc(F)c(F)c3)cs2)CC1(Cl)Cl (configuration not stated)	-	0	-	-	-	-
O=C(NCCOC(=O)c1ccccc1)c1ccccc1	-	0	-	-	-	-
O=C1NC(c2ccccc2Cl)=N/C1=C/c1ccco1	-	0	0	61	0	0
COc1ccc(OCC(=O)NC2CC(C)(C)NC(C)(C)C2)cc1	0	0	0	0	0	0
COc1cc2[nH]c(=S)n(N(C(C)=O)C(C)=O)c(=O)c2cc1OC	0	0	0	0	0	97
COc1cc(/C=N/Nc2ccc(S(N)(=O)=O)cc2[N+](=O)[O-])cc(OC)c1O	-	0	0	0	0	0
Cc1cc(C)n(Cc2cccc(F)c2)c(=O)c1C#N	0	0	0	0	0	96
Cc1cc(C(=O)Nc2cccc(S(=O)(=O)N3CCCCC3)c2)c2ccccc2n1	0	0	0	65	0	0
O=c1c(N=Nc2ccc(O)cc2)c(-c2ccccc2)[nH]n1-c1ccc([N+](=O)[O-])cc1	0	0	0	71.1	0	59.6
O=C1ON=C(c2ccccc2)/C1=C/c1ccc(O)cc1	-	0	-	-	-	-
c1ccc(-c2ccc3ccccc3n2)cc1	-	0	-	-	-	-
O=C(Nc1ccc(CCC(=O)N2CCCC2)cc1)c1ncn[nH]1	0	0	0	0	0	95.5
CCOc1cc(/C=N/Nc2nn3cnnc3c3ccccc23)ccc1O	-	0	0	56	0	0
C=C(C)COc1ccc(-c2n[nH]c(C)c2-c2ccc(OC)c(OC)c2)c(O)c1	-	0	0	0	0	0
CCCCn1nc(C(=O)Nc2nc3c(s2)CCCC3)c2ccccc2c1=O	0	0	0	0	0	0
C#Cc1ccc([C@H]2C=C(C(=O)O)O[C@@H](OCc3ccc(CO)cc3)C2)cc1	0	0	0	0	0	51
SMILES	Bim-Mcl-1	MCL1 BIM primary	RBBP9 inh	Mcl1-Noxa inh	EBV gp42 inh	Mcl1-Bid inh
CCCC1(C(=O)OCC)NC(c2cc(OC)c(OC)c(OC)c2)C2C(=O)N(CC)C(=O)C21 (configuration not stated)	81	0	0	0	0	0
O=C1CCCC2=C1C(c1ccc(Br)cc1)c1c([nH]c(=S)[nH]c1=O)N2 (configuration not stated)	0	0	0	53	0	0
CCOC(=O)c1c2c3c(cccc3[nH]c1=O)C(=O)c1ccccc1-2	0	47	0	0	0	0
O=Nc1c(O)[nH]c2ccc(F)cc12	0	0	0	0	0	0
Cc1cc(N2CC(C)OC(C)C2)n2cc(-c3ccccc3)nc2n1 (configuration not stated)	0	0	0	0	0	80
O=C(CCN1C(=O)C2CCCCC2C1=O)N1CCN(S(=O)(=O)c2c(F)cccc2F)CC1 (configuration not stated)	-	0	-	-	-	-
